Measured values taken from ChEMBL document CHEMBL1122501, “Potential antiatherosclerotic agents. 2. (Aralkylamino)- and (alkylamino) benzoic acid analogues of cetaben” (1983).

Tests used:
[1] = molecular target: T1, Sterol O-acyltransferase 1 (Rattus norvegicus) (UniProt O70536); test: In vitro inhibitory activity against acyl coenzyme A:cholesterol acyltransferase (ACAT); parameters: concentration or dose not given beside the values; conditions: concentration not given here
T1 sequence (whole entry): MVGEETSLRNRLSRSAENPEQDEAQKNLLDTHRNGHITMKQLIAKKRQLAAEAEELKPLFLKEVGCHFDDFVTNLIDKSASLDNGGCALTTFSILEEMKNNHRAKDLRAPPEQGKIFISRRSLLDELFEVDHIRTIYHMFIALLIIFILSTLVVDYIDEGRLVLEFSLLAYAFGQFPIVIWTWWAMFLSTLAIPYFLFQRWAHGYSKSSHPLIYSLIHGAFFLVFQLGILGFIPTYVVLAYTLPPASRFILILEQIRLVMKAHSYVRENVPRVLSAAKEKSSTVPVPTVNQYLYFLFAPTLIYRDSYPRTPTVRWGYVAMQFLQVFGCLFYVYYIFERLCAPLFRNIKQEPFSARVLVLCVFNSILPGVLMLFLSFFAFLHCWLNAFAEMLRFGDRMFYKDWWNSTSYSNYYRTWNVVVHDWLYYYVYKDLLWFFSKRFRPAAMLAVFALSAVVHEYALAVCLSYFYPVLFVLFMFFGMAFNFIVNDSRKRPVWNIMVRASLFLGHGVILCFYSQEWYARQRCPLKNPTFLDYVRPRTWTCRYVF
Outline: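 ACAT enzyme from rat adrenal homogenate in 0.2 M KH2PO4 buffer pH 7.4, 1000g 15 min 5 °C supernatant (microsomal fraction). Supernatant + BSA (50 mg/mL) + compound at final 5.2 μg/mL + buffer preincubated 10 min 37 °C; [14C]oleoyl-CoA (0.4 μCi) added, 30 min 37 °C. Lipids extracted, TLC; cholesteryl ester zone counted. Mean % inhibition vs no-compound control; Student's t test.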

[2] = system: Rattus norvegicus; test: In vivo Triglyceride lowering activity at dose as 0.025% of the diet; type: functional
Outline: (§1)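 Male CFE or CD-1 Sprague-Dawley rats, 140-150 g; 8 per control group, 4 per test group. Compound mixed into ground chow (w/w) via MeOH-CHCl3 (1:3) solution, solvent evaporated; controls got solvent-treated chow. Fed ad libitum 5 days, food intake monitored, killed fed and bled. Serum sterols and triglycerides by adapted autoanalyzer methods; mean percent of control, Student's t test.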

[3] = system: Rattus norvegicus; test: In vivo Sterol lowering activity at dose as 0.025 % of the diet; type: functional; outline: as §1
[4] = system: Rattus norvegicus; test: In vivo Sterol lowering activity at dose as 0.05 % of the diet; type: functional; outline: as §1
[5] = system: Rattus norvegicus; test: In vivo sterol lowering activity dosed at 0.10 % of the diet; type: functional; outline: as §1
[6] = system: Rattus norvegicus; test: In vivo triglyceride lowering activity dosed at 0.05 % of the diet; type: functional; outline: as §1
[7] = system: Rattus norvegicus; test: In vivo triglyceride lowering activity dosed at 0.10 % of the diet; type: functional; outline: as §1
[8] = system: Rattus norvegicus; test: In vivo Triglyceride lowering activity at dose as 0.017 % of the diet.; type: functional; outline: as §1
[9] = system: Rattus norvegicus; test: In vivo Sterol lowering activity at dose as 0.017 % of the diet.; type: functional; outline: as §1
[10] = system: Rattus norvegicus; test: In vivo Sterol lowering activity at dose as 0.05 % of the diet.; type: functional; outline: as §1
[11] = system: Rattus norvegicus; test: In vivo Sterol lowering activity at dose as 0.10 % of the diet.; type: functional; outline: as §1
[12] = system: Rattus norvegicus; test: In vivo Triglyceride lowering activity at dose as 0.05 % of the diet.; type: functional; outline: as §1
[13] = system: Rattus norvegicus; test: In vivo triglyceride lowering activity, dosed at 0.10 % of the diet.; type: functional; outline: as §1
[14] = system: Rattus norvegicus; test: In vivo Triglyceride lowering activity at dose as 0.017 % of the diet; type: functional; outline: as §1
[15] = system: Rattus norvegicus; test: In vivo Sterol lowering activity at dose as 0.017 % of the diet; type: functional; outline: as §1
[16] = system: Rattus norvegicus; test: In vivo Triglyceride lowering activity at dose as 0.025% of the diet.; type: functional; outline: as §1
[17] = system: Rattus norvegicus; test: In vivo Sterol lowering activity at dose as 0.025 % of the diet.; type: functional; outline: as §1
[18] = system: Rattus norvegicus; test: In vivo Triglyceride lowering activity at dose as 0.025 % of the diet.; type: functional; outline: as §1
[19] = system: Rattus norvegicus; test: In vivo Triglyceride lowering activity at dose as 0.025 % of the diet; type: functional; outline: as §1
[20] = system: Rattus norvegicus; test: In vivo triglyceride lowering activity, dosed at 0.03 % of the diet; type: functional; outline: as §1

| SMILES | inhibition [1] [%] | Diet [3] [%] | Diet [4] [%] | serum sterol, percent of control [5] [%] | Diet [6] [%] | serum triglycerides, percent of control [7] [%] | Diet [8] [%] | Diet [9] [%] | Diet [10] [%] | serum sterol, percent of control [11] [%] | Diet [12] [%] | Diet [13] [%] | further results |
| --- | --- | --- | --- | --- | --- | --- | --- | --- | --- | --- | --- | --- | --- |
| O=C(O)c1ccc(NCCCCCCCCCCc2ccccc2)cc1 | < 44 | <87 | 89 | <87 | 88 | 81 | – | – | – | – | – | – | Diet [2]: <79% |
| O=C(O)c1ccc(NCCCCc2cccs2)cc1 | 10 | – | – | – | – | – | 94 | 90 | 98 | 77 | 89 | 90 | – |
| CCCCCCCOc1ccc(CNc2ccc(C(=O)OCC)cc2)cc1 | – | – | <86 | 90 | <76 | <80 | – | – | – | – | – | – | Serum triglycerides, % of control [14]: 88%; Diet [15]: 100% |
| CCOC(=O)c1ccc(NCCCCCCc2ccccc2)cc1 | 41 | 89 | 84 | 82 | 45 | 43 | – | – | – | – | – | – | Diet [16]: 59% |
| O=C(O)c1ccc(NCCc2cccs2)cc1 | 5 | – | – | – | – | – | 121 | 74 | 81 | 88 | 97 | 103 | – |
| COc1ccccc1CCCNc1ccc(C(=O)O)cc1 | 0 | – | – | – | – | – | – | – | 100 | 110 | 87 | 72 | Diet [17]: 102%; Diet [18]: 100% |
| CCOC(=O)c1ccc(NCCc2cccs2)cc1 | 49 | – | – | 86 | – | – | 81 | – | 90 | – | 94 | 69 | Diet [15]: 86% |
| CCOC(=O)c1ccc(NCCCCCCCc2ccccc2)cc1 | < 54 | 90 | 89 | 89 | <82 | <72 | – | – | – | – | – | – | Diet [2]: <84% |
| CCOC(=O)c1ccc(NCCCCCCCCc2ccccc2)cc1 | < 50 | 88 | 96 | 98 | <65 | <54 | – | – | – | – | – | – | Diet [2]: <61% |
| COc1ccc(CNc2ccc(C(=O)O)cc2)cc1 | 5 | – | – | – | – | 60 | – | – | 95 | 94 | 76 | – | Diet [19]: 69%; Diet [17]: 91% |
| CCOC(=O)c1ccc(NCc2ccccc2)cc1 | 45 | – | 90 | 86 | – | – | 97 | 108 | – | – | – | 78 | serum triglycerides, percent of control [20]: 88% |
| CCOC(=O)c1ccc(NCc2ccc(OCc3ccccc3)cc2)cc1 | 45 | – | – | 91 | 85 | – | 97 | 105 | 100 | – | – | 92 | – |
| CCCCCCCCCCc1ccc(CNc2ccc(C(=O)O)cc2)cc1 | < 51 | – | <88 | <78 | 113 | 114 | – | – | – | – | – | – | Serum triglycerides, % of control [14]: 100%; Diet [15]: 99% |
| O=C(O)c1ccc(NCCCCCCc2ccccc2)cc1 | 17 | 83 | 85 | – | 46 | 40 | – | – | – | 86 | – | – | Diet [2]: 52% |
| CCOC(=O)c1ccc(NCCc2cccc3ccccc23)cc1 | 9 | – | – | – | – | 73 | 112 | 98 | 103 | 94 | 80 | – | – |
